Results from ChEMBL document CHEMBL1177890, “Synthesis and biological evaluation of new 2-chloro-3-((4-phenyl-1H-1,2,3-triazol-1-yl)methyl)quinoline derivatives via click chemistry approach” (2010).
In brackets after ≈: the same amount, converted by molar mass.

What was measured:
Type in all cases: functional
Bacillus subtilis [1] = experiment: Antibacterial activity against Bacillus subtilis NCIM 2250 after 48 hrs by agar cup plate method
Summary of the method: (§1)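 Agar cup plate diffusion with compounds dissolved in DMSO. Bacteria (B. subtilis, E. coli) were grown on Mueller Hinton agar at 37 ± 0.5 °C. Fungi (C. albicans, A. niger) were grown on Czapek Dox medium at 28 ± 0.5 °C. Incubation was 48 h. The read-out was the diameter of the inhibition zone, averaged over three independent determinations.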

Escherichia coli [2] = experiment: Antibacterial activity against Escherichia coli ATCC 25922 after 48 hrs by agar cup plate method; summary of the method: as §1
Candida albicans [3] = experiment: Antifungal activity against Candida albicans MTCC 277 after 48 hrs by agar cup plate method; summary of the method: as §1
Aspergillus niger [4] = experiment: Antifungal activity against Aspergillus niger NCIM 545 after 48 hrs by agar cup plate method; summary of the method: as §1
Bacillus subtilis [5] = experiment: Antibacterial activity against Bacillus subtilis NCIM 2250 after 24 to 72 hrs by cup plate method
Summary of the method: (§2)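 MIC by cup plate method on Mueller Hinton agar plates containing compound at 0 (control), 1, 2, 3, 5, 10, 15, 20, 30 or 40 µg/mL. Plates were prepared per NCCLS M7-A5 and incubated at 37 °C. They were examined after 24 h and, where necessary, incubated further for 72 h. The MIC was taken as the lowest concentration giving inhibition.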

Escherichia coli [6] = experiment: Antibacterial activity against Escherichia coli ATCC 25922 after 24 to 72 hrs by cup plate method; summary of the method: as §2
Candida albicans [7] = experiment: Antifungal activity against Candida albicans MTCC 277 after 24 to 72 hrs by cup plate method; summary of the method: as §2
Aspergillus niger [8] = experiment: Antifungal activity against Aspergillus niger NCIM 545 after 24 to 72 hrs by cup plate method; summary of the method: as §2

SMILES | MIC (Bacillus subtilis [5]) [µg/mL] | MIC (Escherichia coli [6]) [µg/mL] | MIC (Candida albicans [7]) [µg/mL] | MIC (Aspergillus niger [8]) [µg/mL] | diameter of the inhibition zone (DIZ) (Bacillus subtilis [1]) [mm] | diameter of the inhibition zone (DIZ) (Escherichia coli [2]) [mm] | diameter of the inhibition zone (DIZ) (Candida albicans [3]) [mm] | diameter of the inhibition zone (DIZ) (Aspergillus niger [4]) [mm]
Cc1cccc2cc(Cn3cc(-c4ccccc4)nn3)c(Cl)nc12 | 20 (≈ 59.7 µM) | 20 (≈ 59.7 µM) | 25 (≈ 74.7 µM) | 20 (≈ 59.7 µM) | 12 | 12 | 13.4 | 12.7
COc1ccc2cc(Cn3cc(-c4ccccc4)nn3)c(Cl)nc2c1 | 10 (≈ 28.5 µM) | 10 (≈ 28.5 µM) | 15 (≈ 42.8 µM) | 20 (≈ 57 µM) | 16 | 16.4 | 14 | 
CCOc1ccc2nc(Cl)c(Cn3cc(-c4ccccc4)nn3)cc2c1 |  |  | 10 (≈ 27.4 µM) |  |  |  | 16.5 | 12.8
COC1=CC(=O)C[C@@H](C)[C@]12Oc1c(Cl)c(OC)cc(OC)c1C2=O [GRISEOFULVIN] |  |  | 5 (≈ 14.2 µM) |  |  |  | 16.9 | 16.6
CN[C@@H]1[C@H](O[C@H]2[C@H](O[C@H]3[C@H](O)[C@@H](O)[C@H](N=C(N)N)[C@@H](O)[C@@H]3N=C(N)N)O[C@@H](C)[C@]2(O)C=O)O[C@@H](CO)[C@H](O)[C@H]1O [STREPTOMYCIN] | 5 (≈ 8.6 µM) | 5 (≈ 8.6 µM) |  | 5 (≈ 8.6 µM) | 16.5 | 16.1 |  | 

The remaining molecules from weak to strong by MIC (Candida albicans [7]), led by results:

MIC (Bacillus subtilis [5]) [µg/mL] | MIC (Escherichia coli [6]) [µg/mL] | MIC (Candida albicans [7]) [µg/mL] | MIC (Aspergillus niger [8]) [µg/mL] | SMILES | diameter of the inhibition zone (DIZ) (Bacillus subtilis [1]) [mm] | diameter of the inhibition zone (DIZ) (Escherichia coli [2]) [mm] | diameter of the inhibition zone (DIZ) (Candida albicans [3]) [mm] | diameter of the inhibition zone (DIZ) (Aspergillus niger [4]) [mm]
15 (≈ 46.8 µM) | 15 (≈ 46.8 µM) | 15 (≈ 46.8 µM) | 20 (≈ 62.3 µM) | Clc1nc2ccccc2cc1Cn1cc(-c2ccccc2)nn1 | 13.5 | 12 | 16 | 10
25 (≈ 74.7 µM) | 15 (≈ 44.8 µM) | 15 (≈ 44.8 µM) | 10 (≈ 29.9 µM) | Cc1ccc2nc(Cl)c(Cn3cc(-c4ccccc4)nn3)cc2c1 | 11.4 | 14 | 14.7 | 16.1
10 (≈ 28.7 µM) | 15 (≈ 43 µM) | 15 (≈ 43 µM) |  | CCc1cccc2cc(Cn3cc(-c4ccccc4)nn3)c(Cl)nc12 | 16.1 | 15.9 | 14 | 
10 (≈ 28.5 µM) |  | 15 (≈ 42.8 µM) | 15 (≈ 42.8 µM) | COc1ccc2nc(Cl)c(Cn3cc(-c4ccccc4)nn3)cc2c1 | 16.7 |  | 15.7 | 16.3
10 (≈ 29.9 µM) | 15 (≈ 44.8 µM) | 10 (≈ 29.9 µM) |  | Cc1ccc2cc(Cn3cc(-c4ccccc4)nn3)c(Cl)nc2c1 | 16.6 | 14 | 16.4 | 
